Calls of active or inactive are those of the source. The rule behind the calls is not given here.

Assay [1] concerns Enterococcus faecium. Briefly: Antimicrobial activity against Enterococcus faecium assessed as inhibition of microbial growth at 45 uM after 24 hrs. Format: functional, organism-based. The gist of the method: (§1)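 Broth microdilution single-concentration read: overnight cultures diluted 1:1000, compound in DMF (≤2.0%) added, 37°C for 24 h, growth inhibition scored visually by lack of turbidity; triplicate. Gram-positives grown in TSB, Gram-negatives in LB.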

The test system of assay [2] is Pseudomonas aeruginosa. Put plainly: Antimicrobial activity against Pseudomonas aeruginosa assessed as inhibition of microbial growth at 45 uM after 24 hrs. It counts as functional, organism-based. The gist of the method: as §1
Assay [3] has as its system Klebsiella pneumoniae. Put plainly: Antimicrobial activity against Klebsiella pneumoniae assessed as inhibition of microbial growth at 45 uM after 24 hrs. It counts as functional, organism-based. The essentials:
as §1

In assay [4] the test system is Staphylococcus aureus. Put plainly: Antimicrobial activity against Staphylococcus aureus assessed as inhibition of microbial growth at 45 uM after 24 hrs. Format: functional, organism-based. The gist of the method:
as §1

In assay [5] the test system is Enterobacter cloacae. Briefly: Antimicrobial activity against Enterobacter cloacae assessed as inhibition of microbial growth at 45 uM after 24 hrs. Format: functional, organism-based. The essentials: as §1
The subject of assay [6] is Acinetobacter baumannii. Briefly: Antimicrobial activity against Acinetobacter baumannii assessed as inhibition of microbial growth at 45 uM after 24 hrs. Format: functional, organism-based. The essentials: as §1
Assay [7] deals with Enterobacter cloacae. Briefly: Antimicrobial activity against Enterobacter cloacae assessed as inhibition of microbial growth after 24 hrs. Format: functional. The essentials:
(§2)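 Broth microdilution against multidrug-resistant clinical ESKAPE isolates. Overnight cultures (TSB for Gram-positives, LB for Gram-negatives) diluted 1:1000 in fresh medium, compound in DMF (≤2.0% DMF) added at decreasing concentrations, 37°C.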

The subject of assay [8] is Acinetobacter baumannii. Put plainly: Antimicrobial activity against Acinetobacter baumannii assessed as inhibition of microbial growth after 24 hrs. Format: functional. The essentials:
as §2

Assay [9] concerns Staphylococcus aureus. Put plainly: Antimicrobial activity against Staphylococcus aureus assessed as inhibition of microbial growth after 24 hrs. It counts as functional. The gist of the method: as §2
Assay [10] has as its system Klebsiella pneumoniae. Briefly: Antimicrobial activity against Klebsiella pneumoniae assessed as inhibition of microbial growth after 24 hrs. It counts as functional. The gist of the method: as §2
For assay [11], the system named is Pseudomonas aeruginosa. Briefly: Antimicrobial activity against Pseudomonas aeruginosa assessed as inhibition of microbial growth after 24 hrs. It counts as functional. The essentials: as §2
Assay [12] has as its system Enterococcus faecium. Put plainly: Antimicrobial activity against Enterococcus faecium assessed as inhibition of microbial growth after 24 hrs. Format: functional. The essentials:
as §2

Regarding `CCCC[C@H]1CN(CCCC[C@H]2CNC(=N)N2CCc2cccc(C(F)(F)F)c2)C(=N)N1CCc1ccc(-c2ccccc2)cc1`, the “growth inhibition (GI)” value with Enterococcus faecium [1], in the assay on Pseudomonas aeruginosa [2], in the assay with Klebsiella pneumoniae [3], in the assay on Staphylococcus aureus [4], in the assay with Enterobacter cloacae [5] and with Acinetobacter baumannii [6] was “Active” each time.
As to `CCCCCCCN1C(=N)N(CCCC[C@H]2CNC(=N)N2CCC23CC4CC(CC(C4)C2)C3)C[C@H]1Cc1cccc2ccccc12`, the “growth inhibition (GI)” value with Enterococcus faecium [1], in the assay with Pseudomonas aeruginosa [2], in the assay with Klebsiella pneumoniae [3], in the assay on Staphylococcus aureus [4], in the assay with Enterobacter cloacae [5] and with Acinetobacter baumannii [6] was “Active” each time.
`CCCCCCCN1C(=N)N(CCCC[C@H]2CNC(=N)N2CCc2cccc(C(F)(F)F)c2)C[C@H]1Cc1cccc2ccccc12`: the “growth inhibition (GI)” value in the assay with Enterococcus faecium [1], in the assay with Pseudomonas aeruginosa [2], in the assay on Klebsiella pneumoniae [3], in the assay on Staphylococcus aureus [4], in the assay on Enterobacter cloacae [5] and in the assay with Acinetobacter baumannii [6] was “Active” in each case.
As to `CCCC[C@H]1CN(CCCC[C@H]2CNC(=N)N2CCC23CC4CC(CC(C4)C2)C3)C(=N)N1CCCCC1CCCCC1`, the “growth inhibition (GI)” value in the assay with Enterococcus faecium [1], in the assay with Pseudomonas aeruginosa [2], in the assay with Klebsiella pneumoniae [3], in the assay on Staphylococcus aureus [4], with Enterobacter cloacae [5] and in the assay with Acinetobacter baumannii [6] was “Active” throughout.
Turning to `N=C1NC[C@H](CCCCN2C[C@H](CC3CCCCC3)N(CCc3ccc(-c4ccccc4)cc3)C2=N)N1CCc1cccc(C(F)(F)F)c1`, the “growth inhibition (GI)” value in the assay on Enterococcus faecium [1], with Pseudomonas aeruginosa [2], in the assay with Klebsiella pneumoniae [3], in the assay with Staphylococcus aureus [4], in the assay with Enterobacter cloacae [5] and in the assay with Acinetobacter baumannii [6] was “Active” throughout.
As to `N=C1NC[C@H](CCCCN2C[C@H](CC3CCCCC3)N(CCCCC3CCCCC3)C2=N)N1CCc1cccc(C(F)(F)F)c1`, the “growth inhibition (GI)” value in the assay on Enterococcus faecium [1], in the assay on Pseudomonas aeruginosa [2], with Klebsiella pneumoniae [3], with Staphylococcus aureus [4], with Enterobacter cloacae [5] and with Acinetobacter baumannii [6] was “Active” throughout.
`N=C1NC[C@H](CCCCN2C[C@@H](Cc3cccc4ccccc34)N(CCc3ccc(-c4ccccc4)cc3)C2=N)N1CCCCC1CCCCC1`: the “growth inhibition (GI)” value in the assay on Enterococcus faecium [1], with Pseudomonas aeruginosa [2], in the assay with Klebsiella pneumoniae [3], in the assay on Staphylococcus aureus [4], in the assay on Enterobacter cloacae [5] and with Acinetobacter baumannii [6] was “Active” throughout.
On to `N=C1NC[C@H](CCCCN2C[C@H](CC3CCCCC3)N(CCCCC3CCCCC3)C2=N)N1CCC12CC3CC(CC(C3)C1)C2`, for which the “growth inhibition (GI)” value in the assay on Enterococcus faecium [1], in the assay on Pseudomonas aeruginosa [2], in the assay with Klebsiella pneumoniae [3], with Staphylococcus aureus [4], with Enterobacter cloacae [5] and in the assay with Acinetobacter baumannii [6] was “Active” in each case.
`N=C1NC[C@H](CCCCN2C[C@H](CC3CCCCC3)N(CCCCC3CCCCC3)C2=N)N1CCCCC1CCCCC1`: the “growth inhibition (GI)” value with Enterococcus faecium [1], in the assay on Pseudomonas aeruginosa [2], in the assay with Klebsiella pneumoniae [3], in the assay on Staphylococcus aureus [4], with Enterobacter cloacae [5] and with Acinetobacter baumannii [6] was “Active” in each case.
In the case of `CCCCCCCN1C(=N)N(CCCC[C@H]2CNC(=N)N2CCCCC2CCCCC2)C[C@@H]1CCCC`, the “growth inhibition (GI)” value in the assay with Enterococcus faecium [1], in the assay with Pseudomonas aeruginosa [2], in the assay with Klebsiella pneumoniae [3], in the assay on Staphylococcus aureus [4], with Enterobacter cloacae [5] and in the assay on Acinetobacter baumannii [6] was “Active” throughout.
As for `CCCCCCCN1C(=N)N(CCCC[C@H]2CNC(=N)N2CCC23CC4CC(CC(C4)C2)C3)C[C@@H]1CC1CCCCC1`, the “growth inhibition (GI)” value in the assay on Enterococcus faecium [1], with Pseudomonas aeruginosa [2], in the assay on Klebsiella pneumoniae [3], with Staphylococcus aureus [4], with Enterobacter cloacae [5] and with Acinetobacter baumannii [6] was “Active” each time.
In the case of `CCCCCCCN1C(=N)N(CCCC[C@H]2CNC(=N)N2CCCCC2CCCCC2)C[C@H]1Cc1cccc2ccccc12`, the “growth inhibition (GI)” value with Enterococcus faecium [1], with Pseudomonas aeruginosa [2], in the assay on Klebsiella pneumoniae [3], in the assay with Staphylococcus aureus [4], in the assay with Enterobacter cloacae [5] and with Acinetobacter baumannii [6] was “Active” in each case.
Regarding `N=C1NC[C@H](CCCCN2C[C@H](CC3CCCCC3)N(CCc3ccc(-c4ccccc4)cc3)C2=N)N1CCCCC1CCCCC1`, the “growth inhibition (GI)” value in the assay with Enterococcus faecium [1], in the assay with Pseudomonas aeruginosa [2], with Klebsiella pneumoniae [3], in the assay with Staphylococcus aureus [4], with Enterobacter cloacae [5] and in the assay with Acinetobacter baumannii [6] was “Active” in each case.
As to `N=C1NC[C@H](CCCCN2C[C@@H](Cc3cccc4ccccc34)N(CCCCC3CCCCC3)C2=N)N1CCc1cccc(C(F)(F)F)c1`, the “growth inhibition (GI)” value in the assay with Enterococcus faecium [1], with Pseudomonas aeruginosa [2], in the assay on Klebsiella pneumoniae [3], in the assay with Staphylococcus aureus [4], with Enterobacter cloacae [5] and in the assay with Acinetobacter baumannii [6] was “Active” each time.
Consider `N=C1NC[C@H](CCCCN2C[C@@H](Cc3cccc4ccccc34)N(CCc3ccc(-c4ccccc4)cc3)C2=N)N1CCc1cccc(C(F)(F)F)c1`, for which the “growth inhibition (GI)” value in the assay with Enterococcus faecium [1], with Pseudomonas aeruginosa [2], in the assay with Klebsiella pneumoniae [3], with Staphylococcus aureus [4], with Enterobacter cloacae [5] and in the assay with Acinetobacter baumannii [6] was “Active” in each case.
On to `CCCC[C@H]1CN(CCCC[C@H]2CNC(=N)N2CCCCC2CCCCC2)C(=N)N1CCCCC1CCCCC1`, for which the “growth inhibition (GI)” value in the assay on Enterococcus faecium [1], in the assay with Pseudomonas aeruginosa [2], in the assay with Klebsiella pneumoniae [3], in the assay on Staphylococcus aureus [4], in the assay with Enterobacter cloacae [5] and with Acinetobacter baumannii [6] was “Active” each time.
As for `CC1CCC(CN2C(=N)NC[C@@H]2CCCCN2CCNC2=N)CC1` (stereo partly drawn), the MIC entry in the assay with Enterobacter cloacae [7], in the assay with Acinetobacter baumannii [8], in the assay with Staphylococcus aureus [9], in the assay with Klebsiella pneumoniae [10], in the assay on Pseudomonas aeruginosa [11] and with Enterococcus faecium [12] was “inactive” each time.
As to `CCC[C@@H]1CN(CCCC[C@H]2CNC(=N)N2CC2CCCCC2)C(=N)N1CC(C)CC` (stereo partly drawn), the MIC result with Enterobacter cloacae [7], in the assay on Acinetobacter baumannii [8], with Staphylococcus aureus [9], in the assay with Klebsiella pneumoniae [10], in the assay with Pseudomonas aeruginosa [11] and in the assay with Enterococcus faecium [12] was “inactive” throughout.
As to `N=C1NC[C@H](CCCCN2C[C@@H](Cc3cccc4ccccc34)N(CCc3ccc(-c4ccccc4)cc3)C2=N)N1CCC12CC3CC(CC(C3)C1)C2`, the “growth inhibition (GI)” value in the assay with Enterococcus faecium [1], with Pseudomonas aeruginosa [2], in the assay on Klebsiella pneumoniae [3], in the assay on Staphylococcus aureus [4], in the assay with Enterobacter cloacae [5] and in the assay with Acinetobacter baumannii [6] was “inactive” each time.
Turning to `CCC(C)CN1C(=N)N(CCCC[C@H]2CNC(=N)N2CC2CCCCC2)C[C@@H]1[C@@H](C)CC` (stereo partly drawn), the MIC entry with Enterobacter cloacae [7], with Acinetobacter baumannii [8], in the assay with Staphylococcus aureus [9], in the assay with Klebsiella pneumoniae [10], in the assay with Pseudomonas aeruginosa [11] and in the assay on Enterococcus faecium [12] was “inactive” each time.
Turning to `CCCCCCCN1C(=N)NC[C@@H]1CCCCN1CCNC1=N`, the MIC result in the assay on Enterobacter cloacae [7], in the assay with Acinetobacter baumannii [8], in the assay on Staphylococcus aureus [9], with Klebsiella pneumoniae [10], in the assay on Pseudomonas aeruginosa [11] and in the assay on Enterococcus faecium [12] was “inactive” throughout.
`CC[C@H](C)[C@H]1CN(CCCC[C@H]2CNC(=N)N2CC2CCCCC2)C(=N)N1`: the MIC entry in the assay on Enterobacter cloacae [7], in the assay with Acinetobacter baumannii [8], in the assay with Staphylococcus aureus [9], in the assay on Klebsiella pneumoniae [10], with Pseudomonas aeruginosa [11] and with Enterococcus faecium [12] was “inactive” in each case.
On to `CC[C@H](C)[C@H]1CN(CCCC[C@H]2CNC(=N)N2CC2CCC(C)CC2)C(=N)N1` (stereo partly drawn), for which the MIC result in the assay with Enterobacter cloacae [7], in the assay on Acinetobacter baumannii [8], in the assay with Staphylococcus aureus [9], in the assay with Klebsiella pneumoniae [10], with Pseudomonas aeruginosa [11] and in the assay with Enterococcus faecium [12] was “inactive” throughout.

The values above are taken from ChEMBL document CHEMBL3421570, “Combinatorial Libraries As a Tool for the Discovery of Novel, Broad-Spectrum Antibacterial Agents Targeting the ESKAPE Pathogens” (J Med Chem, 2015).
